Data as given in ChEMBL document CHEMBL1127482 (J Med Chem, 1994).
*1 amine or outer side, *2 acyl side, *3 side chain or, on linkers, in order; H or OH if unused. Where a SMILES comes first, the peptide text is derived from it. Bridges are numbered along the chain shown (N, C = ends). X4 = C[C@H](S[*:2])C(=O)[*:1]

Target: Integrin alpha-V/beta-5 (Homo sapiens, UniProt P06756+P18084)
Assay: Binding affinity against integrin alpha V-beta5 in enzyme linked immunosorbent assay (ELISA)
Type: protein-complex assay
In short: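 It is added to wells coated with human vitronectin in 0.1 M carbonate, pH 9.6, with 10-fold serial peptide dilutions for 3 h at room temperature. Detection uses rabbit anti-VnR, HRP anti-rabbit IgG and o-phenylenediamine/H2O2.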

Integrin alpha-V/beta-5, sequence (P06756 31-889 limits assumed): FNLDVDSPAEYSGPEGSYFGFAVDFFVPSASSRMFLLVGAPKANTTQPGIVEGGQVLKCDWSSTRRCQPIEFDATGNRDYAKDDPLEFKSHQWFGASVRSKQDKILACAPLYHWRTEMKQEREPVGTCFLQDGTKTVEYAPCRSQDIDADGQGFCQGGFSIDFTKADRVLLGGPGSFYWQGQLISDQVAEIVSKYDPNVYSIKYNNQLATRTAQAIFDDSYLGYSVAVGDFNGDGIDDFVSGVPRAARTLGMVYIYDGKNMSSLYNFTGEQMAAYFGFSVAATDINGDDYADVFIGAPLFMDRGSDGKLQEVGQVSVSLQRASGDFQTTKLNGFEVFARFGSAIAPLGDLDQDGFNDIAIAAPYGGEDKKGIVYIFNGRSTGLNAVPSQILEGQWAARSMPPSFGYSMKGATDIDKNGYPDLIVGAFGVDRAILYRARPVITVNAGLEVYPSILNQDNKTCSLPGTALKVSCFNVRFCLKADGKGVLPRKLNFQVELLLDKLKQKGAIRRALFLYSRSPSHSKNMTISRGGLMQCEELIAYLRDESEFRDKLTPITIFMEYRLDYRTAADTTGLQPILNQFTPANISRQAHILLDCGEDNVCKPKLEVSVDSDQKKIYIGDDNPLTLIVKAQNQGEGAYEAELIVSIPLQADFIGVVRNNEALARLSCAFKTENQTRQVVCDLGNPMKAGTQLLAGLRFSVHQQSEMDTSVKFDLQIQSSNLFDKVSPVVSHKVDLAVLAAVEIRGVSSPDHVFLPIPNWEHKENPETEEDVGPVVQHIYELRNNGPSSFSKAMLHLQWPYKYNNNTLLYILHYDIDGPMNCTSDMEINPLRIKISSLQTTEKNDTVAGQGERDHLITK
Integrin alpha-V/beta-5, sequence (P06756 891-1048 limits assumed): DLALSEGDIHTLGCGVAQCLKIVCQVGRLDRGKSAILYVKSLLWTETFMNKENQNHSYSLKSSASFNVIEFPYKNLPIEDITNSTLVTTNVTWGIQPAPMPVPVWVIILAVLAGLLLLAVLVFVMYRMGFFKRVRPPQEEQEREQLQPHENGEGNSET
Integrin alpha-V/beta-5, sequence (P18084 24-799 limits assumed): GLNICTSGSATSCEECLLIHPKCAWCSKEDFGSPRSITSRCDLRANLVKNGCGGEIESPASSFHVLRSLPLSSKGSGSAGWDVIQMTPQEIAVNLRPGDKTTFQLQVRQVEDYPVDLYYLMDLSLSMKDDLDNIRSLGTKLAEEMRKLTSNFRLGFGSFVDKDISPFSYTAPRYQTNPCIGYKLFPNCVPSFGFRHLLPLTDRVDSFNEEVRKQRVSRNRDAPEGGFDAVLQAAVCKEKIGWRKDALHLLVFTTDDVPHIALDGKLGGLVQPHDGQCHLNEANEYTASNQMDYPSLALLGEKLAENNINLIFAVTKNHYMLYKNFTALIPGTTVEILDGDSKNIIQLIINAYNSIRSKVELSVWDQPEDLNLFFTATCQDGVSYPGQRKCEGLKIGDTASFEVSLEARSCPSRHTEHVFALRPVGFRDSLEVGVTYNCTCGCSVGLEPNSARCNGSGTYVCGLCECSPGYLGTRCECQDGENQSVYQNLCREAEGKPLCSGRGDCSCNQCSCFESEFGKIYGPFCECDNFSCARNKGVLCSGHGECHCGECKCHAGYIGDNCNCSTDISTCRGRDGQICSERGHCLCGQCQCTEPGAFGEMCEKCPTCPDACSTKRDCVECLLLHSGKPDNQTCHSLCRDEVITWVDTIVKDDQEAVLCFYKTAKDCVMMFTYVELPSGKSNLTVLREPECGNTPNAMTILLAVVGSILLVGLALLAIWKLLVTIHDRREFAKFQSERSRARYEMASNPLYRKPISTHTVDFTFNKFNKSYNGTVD

Structure (SMILES) | IC50 [nM]
COc1ccc(C[C@@H]2NC(=O)[C@H](CC(=O)O)NC(=O)CNC(=O)[C@H](CCCNC(=N)N)NC(=O)[C@@H]3CCCN3C(=O)CNC(=O)[C@@H](NC(=O)[C@@H](N)CCCNC(=N)N)C3(CCCCC3)SSC[C@@H](C(=O)N[C@@H](CCCNC(=N)N)C(=O)O)NC(=O)[C@H](CCCNC(=N)N)NC2=O)cc1 | 1700
CC(C)C[C@@H]1NC(=O)[C@H](CC(=O)O)NC(=O)CNC(=O)[C@H](CCCNC(=N)N)NC(=O)[C@H](Cc2c[nH]cn2)NC(=O)CNC(=O)[C@H](NC(=O)CN)C(C)(C)SSC[C@@H](C(=O)N[C@@H](C)C(=O)O)NC(=O)[C@H](CCCNC(=N)N)NC1=O (stereo in doubt; 1) | 8260
COc1ccc(C[C@@H]2NC(=O)[C@H](CC(=O)O)NC(=O)CNC(=O)[C@H](CCCN=C(N)N)NC(=O)[C@H](Cc3c[nH]cn3)NC(=O)[C@H](CC(=O)O)NC(=O)[C@@H](NC(=O)[C@@H](N)CCCN=C(N)N)C3(CCCCC3)SSC[C@@H](C(=O)N[C@@H](CCCN=C(N)N)C(=O)O)NC(=O)[C@H](CCCN=C(N)N)NC2=O)cc1 | 7200
COc1ccc(C[C@@H]2NC(=O)[C@H](CC(=O)O)NC(=O)CNC(=O)[C@H](CCCNC(=N)N)NC(=O)[C@@H]3CCCN3C(=O)[C@H](CC(N)=O)NC(=O)[C@@H](NC(C)=O)CSSC[C@@H](C(N)=O)NC(=O)[C@H](CCCNC(N)=O)NC2=O)cc1 | 3460
COc1ccc(C[C@@H]2NC(=O)[C@H](CC(=O)O)NC(=O)CNC(=O)[C@H](CCCN=C(N)N)NC(=O)[C@H](Cc3c[nH]cn3)NC(=O)[C@H](CO)NC(=O)[C@@H](NC(=O)[C@@H](N)CCCN=C(N)N)C3(CCCCC3)SSC[C@@H](C(=O)N[C@@H](CCCN=C(N)N)C(=O)O)NC(=O)[C@H](CCCN=C(N)N)NC2=O)cc1 | 6600
COc1ccc(C[C@@H]2NC(=O)[C@H](CC(=O)O)NC(=O)CNC(=O)[C@H](CCCNC(=N)N)NC(=O)[C@@H]3CCCN3C(=O)[C@H](CC(N)=O)NC(=O)[C@@H](NC(C)=O)CSSC[C@@H](C(N)=O)NC(=O)[C@H](CCCN)NC2=O)cc1 | 7700
COc1ccc(C[C@@H]2NC(=O)[C@H](CC(=O)O)NC(=O)CNC(=O)[C@H](CCCN=C(N)N)NC(=O)[C@@H]3CCCN3C(=O)[C@H](CC(N)=O)NC(=O)CCSSC[C@@H](C(N)=O)NC(=O)[C@H](CCCN=C(N)N)NC2=O)cc1 | 3000
COc1ccc(C[C@@H]2NC(=O)[C@H](CC(=O)O)NC(=O)CNC(=O)[C@H](CCCN=C(N)N)NC(=O)[C@@H]3CCCN3C(=O)[C@H](CC(N)=O)NC(=O)[C@@H](NC(C)=O)C3(CCCCC3)SSC[C@@H](C(N)=O)NC(=O)[C@H](CCCN=C(N)N)NC2=O)cc1 [listing 1 of 2 here] | 2340
COc1ccc(C[C@@H]2NC(=O)[C@H](CC(=O)O)NC(=O)CNC(=O)[C@H](CCCNC(=N)N)NC(=O)[C@@H]3CCCN3C(=O)[C@H](CC(N)=O)NC(=O)[C@@H](NC(C)=O)CSSC[C@@H](C(N)=O)NC(=O)[C@H](CCCCN)NC2=O)cc1 | 5820
CC[C@H](C)[C@@H]1NC(=O)[C@@H](NC(=O)[C@@H](N)CCCN=C(N)N)C2(CCCCC2)SSC[C@@H](C(=O)N[C@@H](CCCN=C(N)N)C(=O)O)NC(=O)[C@H](CCCN=C(N)N)NC(=O)[C@H](Cc2ccc(OC)cc2)NC(=O)[C@H](CC(=O)O)NC(=O)CNC(=O)[C@H](CCCN=C(N)N)NC(=O)[C@H](Cc2c[nH]cn2)NC1=O | 9900
COc1ccc(C[C@@H]2NC(=O)[C@H](CC(=O)O)NC(=O)CNC(=O)[C@H](CCCNC(=N)N)NC(=O)[C@@H]3CCCN3C(=O)[C@H](CC(N)=O)NC(=O)[C@@H](NC(C)=O)CSSC[C@@H](C(N)=O)NC(=O)[C@H](C)NC2=O)cc1 | 8850
COc1ccc(C[C@@H]2NC(=O)[C@H](CC(=O)O)NC(=O)CNC(=O)[C@H](CCCNC(=N)N)NC(=O)[C@@H]3CCCN3C(=O)[C@H](CC(N)=O)NC(=O)[C@@H](NC(C)=O)CSSC[C@@H](C(N)=O)NC(=O)[C@H](CCC(=O)O)NC2=O)cc1 | 9470

Organism: Homo sapiens
Assay: Inhibition of 10 uM ADP induced platelet aggregation in human platelet rich citreated plasma (PRP)
Type: functional
In short: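 Aggregation is read as the increase in light transmission in an aggregometer, with platelets used within 3 h of collection. IC50 comes from regression of dose-response curves for inhibition of maximal aggregation, adjusted against a standard run in each experiment.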

Structure (SMILES) | IC50 [nM]
COc1ccc(C[C@@H]2NC(=O)[C@H](CC(=O)O)NC(=O)CNC(=O)[C@H](CCCN=C(N)N)NC(=O)[C@H](Cc3c[nH]cn3)NC(=O)[C@H](CC(=O)O)NC(=O)[C@@H](NC(=O)[C@@H](N)CCCN=C(N)N)C3(CCCCC3)SSC[C@@H](C(=O)N[C@@H](CCCN=C(N)N)C(=O)O)NC(=O)[C@H](CCCN=C(N)N)NC2=O)cc1 | 2750
CCCCOc1ccc(C[C@@H]2NC(=O)[C@H](CC(=O)O)NC(=O)CNC(=O)[C@H](CCCN=C(N)N)NC(=O)[C@@H]3CCCN3C(=O)[C@H]([C@@H](C)CC)NC(=O)[C@@H](NC(C)=O)CSSC[C@@H](C(N)=O)NC(=O)[C@H](CCCN=C(N)N)NC2=O)cc1 | 480
COc1ccc(C[C@@H]2NC(=O)[C@H](CC(=O)O)NC(=O)CNC(=O)[C@H](CCCN=C(N)N)NC(=O)[C@H](Cc3c[nH]cn3)NC(=O)[C@H](CO)NC(=O)[C@@H](NC(=O)[C@@H](N)CCCN=C(N)N)C3(CCCCC3)SSC[C@@H](C(=O)N[C@@H](CCCN=C(N)N)C(=O)O)NC(=O)[C@H](CCCN=C(N)N)NC2=O)cc1 | 950
N=C(N)NCCC[C@H](NC(=O)[C@@H]1CSSC2(CCCCC2)[C@H](NC(=O)[C@@H](N)CCCNC(=N)N)C(=O)NCC(=O)N[C@@H](Cc2c[nH]cn2)C(=O)N[C@@H](CCCNC(=N)N)C(=O)NCC(=O)N[C@@H](CC(=O)O)C(=O)N[C@@H](CCc2ccccc2)C(=O)N[C@@H](CCCNC(=N)N)C(=O)N1)C(=O)O | 600
CC(C)[C@H]1NC(=O)[C@H](CC(=O)O)NC(=O)CNC(=O)[C@H](CCCN=C(N)N)NC(=O)[C@@H](Cc2c[nH]cn2)NC(=O)CNC(=O)[C@@H](N)CCC/N=C(/N)NC(=O)[C@H](N)C2(CCCCC2)SSC[C@@H](C(=O)N[C@@H](CCCN=C(N)N)C(=O)O)NC(=O)[C@H](CCCN=C(N)N)NC1=O | 690
COc1ccc(C[C@@H]2NC(=O)[C@H](CC(=O)O)NC(=O)CNC(=O)[C@H](CCCN=C(N)N)NC(=O)[C@@H]3CCCN3C(=O)[C@H](CC(N)=O)NC(=O)[C@@H](NC(C)=O)C3(CCCCC3)SSC[C@@H](C(N)=O)NC(=O)[C@H](CCCN=C(N)N)NC2=O)cc1 [listing 2 of 2 here] | 150
COc1ccc(C[C@@H]2NC(=O)[C@H](CC(=O)O)NC(=O)CNC(=O)[C@H](CCCCN)NC(=O)[C@@H]3CCCN3C(=O)[C@H](CC(N)=O)NC(=O)[C@@H](NC(C)=O)CSSC[C@@H](C(N)=O)NC(=O)[C@H](CCCN=C(N)N)NC2=O)cc1 | 700
COc1ccc(C[C@@H]2NC(=O)[C@H](CC(=O)O)NC(=O)CNC(=O)[C@H](CCCN=C(N)N)NC(=O)[C@H](Cc3c[nH]cn3)NC(=O)[C@H](CC(N)=O)NC(=O)[C@@H](NC(=O)[C@@H](N)CCCN=C(N)N)C3(CCCCC3)SSC[C@@H](C(=O)N[C@@H](CCCN=C(N)N)C(=O)O)NC(=O)[C@H](CCCN=C(N)N)NC2=O)cc1 | 990
NC(N)=NCCC[C@H](NC(=O)[C@@H]1CSSC2(CCCCC2)[C@H](NC(=O)[C@@H](N)CCCN=C(N)N)C(=O)NCC(=O)N[C@@H](Cc2c[nH]cn2)C(=O)N[C@@H](CCCN=C(N)N)C(=O)NCC(=O)N[C@@H](CC(=O)O)C(=O)N[C@@H](Cc2ccc(O)cc2)C(=O)N[C@@H](CCCN=C(N)N)C(=O)N1)C(=O)O | 970
CC[C@H](C)[C@@H]1NC(=O)[C@@H](NC(C)=O)CSSC[C@@H](C(N)=O)NC(=O)[C@H](CCCN=C(N)N)NC(=O)[C@H](Cc2ccc(O)cc2)NC(=O)[C@H](CC(=O)O)NC(=O)CNC(=O)[C@H](CCCN=C(N)N)NC(=O)[C@@H]2CCCN2C1=O (Ac-CIPRGDYRC-NH2; disulfide 1-9) | 330
COc1ccc(C[C@@H]2NC(=O)[C@H](CC(=O)O)NC(=O)CNC(=O)[C@H](CCCN=C(N)N)NC(=O)[C@@H]3CCCN3C(=O)[C@H](CC(N)=O)NC(=O)[C@H](C)SSC[C@@H](C(N)=O)NC(=O)[C@H](CCCN=C(N)N)NC2=O)cc1 (NPRGDY(Me)RC-NH2; linker N-8 via X4) | 170
COc1ccc(C[C@@H]2NC(=O)[C@H](CC(=O)O)NC(=O)CNC(=O)[C@H](CCCN=C(N)N)NC(=O)[C@@H](Cc3c[nH]cn3)NC(=O)CNC(=O)[C@@H](NC(=O)[C@@H](N)CCCN=C(N)N)C3(CCCCC3)SSC[C@@H](C(=O)N[C@@H](CCCN=C(N)N)C(=O)O)NC(=O)[C@H](CCCN=C(N)N)NC2=O)cc1 | 400
